{"source": "ChEMBL document CHEMBL3526070", "about": "“Mass balance study of [¹⁴C]eribulin in patients with advanced solid tumors” (Drug Metab Dispos, 2012)", "key": {"[1]": {"assay": "Clearance in cancer patient at 2 mg, iv administered as bolus infusion for 2 to 5 mins by LC-MS/MS analysis", "format": "ADME, organism-based", "conditions": "human, in vivo", "procedure,_shortened": "(§1)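 Six patients with advanced solid tumours received a single ~2 mg (~80 µCi) 14C-eribulin IV bolus over 2-5 min. Plasma was sampled from pre-dose to 168 h after end of infusion, using lithium-heparin tubes centrifuged at 4 °C. Eribulin was quantified by validated LC-MS/MS (m/z 730→712) and corrected ×2.03 for total eribulin. CL, CLr and Vz came from non-compartmental analysis. Values are mean ± SD, n=6.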"}, "[2]": {"tested_on": "Homo sapiens", "assay": "Dose-normalized AUC (0 to infinity) in cancer patient plasma at 2 mg, iv administered as bolus infusion for 2 to 5 mins by LC-MS/MS analysis/liquid scintillation counting", "format": "ADME, organism-based", "conditions": "in vivo", "procedure,_shortened": "(§2)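 Single ~2 mg (~80 µCi) 14C-eribulin IV bolus over 2-5 min in 6 cancer patients; actual doses were 1.75-3.01 mg. Plasma eribulin was measured by LC-MS/MS and total radioactivity by liquid scintillation counting with quench correction. Cmax, AUC0-t and AUC0-∞ came from non-compartmental analysis and were divided by the actual dose. TRA AUC0-∞ used n=5.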"}, "[3]": {"assay": "Renal clearance in cancer patient at 2 mg, iv administered as bolus infusion for 2 to 5 mins by LC-MS/MS analysis", "format": "ADME, organism-based, Kidney", "conditions": "human, in vivo", "procedure,_shortened": "as §1"}, "[4]": {"tested_on": "Homo sapiens", "assay": "Dose-normalized Cmax in cancer patient plasma at 2 mg, iv administered as bolus infusion for 2 to 5 mins by LC-MS/MS analysis/liquid scintillation counting", "format": "ADME, organism-based", "conditions": "in vivo", "procedure,_shortened": "as §2"}, "[5]": {"tested_on": "Homo sapiens", "assay": "Drug excretion in cancer patient treated with [14C]eribulin acetate at 2 mg, iv administered as bolus infusion for 2 to 5 mins after 312 hrs by LC-MS/MS analysis", "format": "ADME, organism-based", "conditions": "in vivo", "procedure,_shortened": "(§3)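 Patients got a ~2 mg (~80 µCi) 14C-eribulin IV bolus over 2-5 min. Urine was collected in 6 h periods to 48 h, then in 24 h periods. All faeces were collected and homogenised until daily recovery was <1% of dose; four patients continued to 312 h. Unchanged eribulin was measured by LC-MS/MS (faeces 0.1–25 µg/g) and total radioactivity by LSC. Results are % of the administered dose, mean ± SD.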"}, "[6]": {"tested_on": "Homo sapiens", "assay": "Apparent volume of distribution in the terminal phase in cancer patient at 2 mg, iv administered as bolus infusion for 2 to 5 mins by LC-MS/MS analysis", "format": "ADME, organism-based", "conditions": "in vivo", "procedure,_shortened": "as §1"}, "[7]": {"tested_on": "Homo sapiens", "assay": "Dose-normalized AUC (0 to t) in cancer patient plasma at 2 mg, iv administered as bolus infusion for 2 to 5 mins by LC-MS/MS analysis/liquid scintillation counting", "format": "ADME, organism-based", "conditions": "in vivo", "procedure,_shortened": "as §2"}, "[8]": {"tested_on": "Homo sapiens", "assay": "Drug excretion in cancer patient treated with [14C]eribulin acetate at 2 mg, iv administered as bolus infusion for 2 to 5 mins after 168 hrs by LC-MS/MS analysis", "format": "ADME, organism-based", "conditions": "in vivo", "procedure,_shortened": "as §3"}, "[9]": {"assay": "Drug excretion in patient urine assessed as unchanged compound at 0.25 to 4 mg/m2 administered 1 hr, iv infusion every 21 days after 72 hrs", "format": "ADME, organism-based", "conditions": "human, read-out: Drug excretion"}, "[10]": {"assay": "Terminal half life in breast cancer patient", "format": "ADME, organism-based", "conditions": "human, in vivo; read-out: beta t1/2 (converted)"}, "[11]": {"assay": "Drug excretion in patient urine assessed as unchanged compound level at 0.25 to 1.4 mg/m2 administered 1 hr, iv infusion after 72 hrs", "format": "ADME, organism-based", "conditions": "human, read-out: Drug excretion"}, "[12]": {"assay": "Drug excretion in cancer patient feces at 80 uCi, iv administered as bolus infusion for 2 to 5 mins after 168 hrs by liquid scintillation counting", "format": "ADME, organism-based", "conditions": "human, in vivo", "procedure,_shortened": "(§4)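 Patients had one ~2 mg (~80 µCi) 14C-eribulin IV bolus over 2-5 min. Urine was pooled over 6 h periods to 48 h, then every 24 h. All faeces were collected and homogenised. Collection ran to day 8, or longer until daily recovery was <1% of administered activity (faeces up to 312 h). Faeces were solubilised and decolourised, then LSC counted with quench correction, as percentage of administered activity.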"}, "[13]": {"tested_on": "Homo sapiens", "assay": "Cmax in cancer patient plasma assessed as total radioactivity at 2 mg, iv administered as bolus infusion for 2 to 5 mins by LC-MS/MS analysis/liquid scintillation counting", "format": "ADME, organism-based", "set-up": "dose 2 mg, route intravenous", "conditions": "in vivo", "procedure,_shortened": "(§5)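 Six patients with advanced solid tumours got one ~2 mg (~80 µCi) 14C-eribulin IV bolus over 2-5 min. Venous blood was drawn into lithium heparin pre-dose, at end of infusion and 5 min-168 h after, then spun 2,000 g, 4 °C, 15 min. Plasma was counted in duplicate by LSC with quench correction. Non-compartmental analysis; dose-normalised values use actual administered dose.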"}, "[14]": {"tested_on": "Homo sapiens", "assay": "Dose-normalized AUC (0 to infinity) in cancer patient plasma assessed as total radioactivity at 2 mg, iv administered as bolus infusion for 2 to 5 mins by LC-MS/MS analysis/liquid scintillation counting", "format": "ADME, organism-based", "conditions": "in vivo", "procedure,_shortened": "as §5"}, "[15]": {"tested_on": "Homo sapiens", "assay": "Dose-normalized AUC (0 to t) in cancer patient plasma assessed as total radioactivity at 2 mg, iv administered as bolus infusion for 2 to 5 mins by LC-MS/MS analysis/liquid scintillation counting", "format": "ADME, organism-based", "conditions": "in vivo", "procedure,_shortened": "as §5"}, "[16]": {"assay": "Drug excretion in cancer patient urine at 80 uCi, iv administered as bolus infusion for 2 to 5 mins after 168 hrs by liquid scintillation counting", "format": "ADME, organism-based", "conditions": "human, in vivo", "procedure,_shortened": "as §4"}, "[17]": {"assay": "Drug excretion in cancer patient feces at 80 uCi, iv administered as bolus infusion for 2 to 5 mins after 312 hrs by liquid scintillation counting", "format": "ADME, organism-based", "conditions": "human, in vivo", "procedure,_shortened": "as §4"}, "[18]": {"tested_on": "Homo sapiens", "assay": "Toxicity against cancer patient assessed as mortality at 80 uCi, iv administered as bolus infusion for 2 to 5 mins", "format": "organism-based", "conditions": "in vivo"}, "[19]": {"tested_on": "Homo sapiens", "assay": "AUC (0 to infinity) in cancer patient assessed as total radioactivity at 2 mg, iv administered as bolus infusion for 2 to 5 mins by LC-MS/MS analysis/liquid scintillation counting", "format": "ADME, organism-based, Plasma", "set-up": "dose 2 mg, time infinity, route intravenous", "conditions": "in vivo", "procedure,_shortened": "as §5"}, "[20]": {"tested_on": "Homo sapiens", "assay": "AUC (0 to t) in cancer patient assessed as total radioactivity at 2 mg, iv administered as bolus infusion for 2 to 5 mins by LC-MS/MS analysis/liquid scintillation counting", "format": "ADME, organism-based, Plasma", "conditions": "in vivo", "procedure,_shortened": "as §5"}, "[21]": {"tested_on": "Homo sapiens", "assay": "Terminal half life in cancer patient assessed as total radioactivity at 2 mg, iv administered as bolus infusion for 2 to 5 mins by LC-MS/MS analysis/liquid scintillation counting", "format": "ADME, organism-based", "conditions": "in vivo", "procedure,_shortened": "as §5"}, "[22]": {"tested_on": "Homo sapiens", "assay": "Dose-normalized Cmax in cancer patient plasma assessed as total radioactivity at 2 mg, iv administered as bolus infusion for 2 to 5 mins by LC-MS/MS analysis/liquid scintillation counting", "format": "ADME, organism-based", "conditions": "in vivo", "procedure,_shortened": "as §5"}, "[23]": {"tested_on": "Homo sapiens", "assay": "Toxicity against cancer patient assessed as severe adverse event at 80 uCi, iv administered as bolus infusion for 2 to 5 mins", "format": "organism-based", "conditions": "in vivo"}, "[24]": {"assay": "Drug excretion in cancer patient urine at 80 uCi, iv administered as bolus infusion for 2 to 5 mins after 312 hrs by liquid scintillation counting", "format": "ADME, organism-based", "conditions": "human, in vivo", "procedure,_shortened": "as §4"}}}
{"molecule": "C=C1C[C@@H]2CC[C@@]34C[C@H]5O[C@H]6[C@@H](O3)[C@H]3O[C@H](CC[C@@H]3O[C@H]6[C@H]5O4)CC(=O)C[C@@H]3[C@@H](OC)[C@@H](C[C@H](O)CN)O[C@H]3C[C@H]3O[C@@H](CC[C@@H]1O2)C[C@@H](C)C3=C.CS(=O)(=O)O", "note": "[ERIBULIN MESYLATE]", "values": [{"measurement": "clearance", "setting": "[1]", "value": 65.5, "unit": "mL/min"}, {"measurement": "AUC/dose", "setting": "[2]", "value": 328, "unit": "ng·h/mL/mg"}, {"measurement": "CL renal", "setting": "[3]", "value": 5, "unit": "mL/min"}, {"measurement": "Cmax/dose", "setting": "[4]", "value": 222, "unit": "ng/mL/mg"}, {"measurement": "Drug excretion", "setting": "[5]", "value": 68.6, "unit": "%"}, {"measurement": "Vz/F", "setting": "[6]", "value": 247, "unit": "L"}, {"measurement": "AUCt/dose", "setting": "[7]", "value": 301, "unit": "ng·h/mL/mg"}, {"measurement": "Drug excretion", "setting": "[8]", "value": 68, "unit": "%"}, {"measurement": "dose excreted at 72 h", "setting": "[9]", "value": 7, "unit": "%"}, {"measurement": "half-life", "setting": "[10]", "value": 36, "unit": "h"}, {"measurement": "dose excreted at 72 h", "setting": "[11]", "value": 5, "unit": "%"}]}
{"molecule": "C=C1C[C@@H]2CC[C@@]34C[C@H]5O[C@H]6[C@@H](O3)[C@H]3O[C@H](CC[C@@H]3O[C@H]6[C@H]5O4)CC(=O)C[C@@H]3[C@@H](OC)[C@@H](C[C@H](O)CN)O[C@H]3C[C@H]3O[C@@H](CC[C@@H]1O2)C[C@@H](C)C3=C.CC(=O)O", "values": [{"measurement": "Drug excretion", "setting": "[12]", "value": 77.6, "unit": "%"}, {"measurement": "Cmax", "setting": "[13]", "value": 449, "unit": "ng.Eq/ml"}, {"measurement": "AUC/dose", "setting": "[14]", "value": 357, "unit": "ngequiv.hr/ml/mg"}, {"measurement": "AUCt/dose", "setting": "[15]", "value": 269, "unit": "ngequiv.hr/ml/mg"}, {"measurement": "Drug excretion", "setting": "[16]", "value": 8.9, "unit": "%"}, {"measurement": "Drug excretion", "setting": "[17]", "value": 81.5, "unit": "%"}, {"measurement": "Activity", "setting": "[18]", "value": "Non-toxic"}, {"measurement": "AUC", "setting": "[19]", "value": 753, "unit": "ng.Eq.hr/ml"}, {"measurement": "AUCt", "setting": "[20]", "value": 568, "unit": "ng.Eq.hr/ml"}, {"measurement": "beta t1/2", "setting": "[21]", "value": 42.3, "unit": "h"}, {"measurement": "Cmax/dose", "setting": "[22]", "value": 224, "unit": "ngequiv/ml/mg"}, {"measurement": "Activity", "setting": "[23]", "value": "Non-toxic"}, {"measurement": "Drug excretion", "setting": "[24]", "value": 8.9, "unit": "%"}]}
